MC4R barr agon – activates human MC4R beta-arrestin recruitment; P32245; U2OS MC4R beta-arrestin complementation, luminescence; percent of melanotan II response, DMSO zero; activation, % at 8.9 µM; 360,000 compounds, 0.98% hits; AID 540308;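 active = activation above a per-plate cutoff, the mean activation of sample wells on that plate plus 3 SD, cut at about 8% in these data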
MC4R antag cAMP – antagonists of human melanocortin 4 receptor (MC4R); P32245; MC4R-expressing cells, MTII-stimulated cAMP, LANCE TR-FRET; inhibition, % at 6.5 µM; 360,000 compounds, 0.48% hits; AID 540295;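 active = inhibition above its plate's cutoff, the mean of tested wells on that plate plus 3 SD, cut at about 29% in these data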;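 note: 0% = Melanotan II alone and 100% = Melanotan II plus saturating MCL0020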
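System – human MC4R-expressing U2OS cells · Also added – Melanotan II · Dosing – one concentration, 6.5 µM nominal · Timing – 30-min compound, 1-h challenge, 1-h detection, room temperature · Measured by – Eu-cAMP/anti-cAMP TR-FRET, emission 671 nm · Replicates – singlicate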
HTR2A ag – mouse HTR2A agonism via beta-arrestin recruitment. P35363. CHO-K1 mHTR2A beta-arrestin complementation, luminescence; percent of 30 µM serotonin response. activation, % at 7.6 µM. 360,000 compounds, 0.66% hits. AID 624169;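 active = activation above a run cutoff, the mean activation of all tested compounds plus 3 SD, cut at about 14% in these data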;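 note: 0% = plate median of compound wells and 100% = 30 µM serotonin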
Target sequence (P35363 whole entry, looked up): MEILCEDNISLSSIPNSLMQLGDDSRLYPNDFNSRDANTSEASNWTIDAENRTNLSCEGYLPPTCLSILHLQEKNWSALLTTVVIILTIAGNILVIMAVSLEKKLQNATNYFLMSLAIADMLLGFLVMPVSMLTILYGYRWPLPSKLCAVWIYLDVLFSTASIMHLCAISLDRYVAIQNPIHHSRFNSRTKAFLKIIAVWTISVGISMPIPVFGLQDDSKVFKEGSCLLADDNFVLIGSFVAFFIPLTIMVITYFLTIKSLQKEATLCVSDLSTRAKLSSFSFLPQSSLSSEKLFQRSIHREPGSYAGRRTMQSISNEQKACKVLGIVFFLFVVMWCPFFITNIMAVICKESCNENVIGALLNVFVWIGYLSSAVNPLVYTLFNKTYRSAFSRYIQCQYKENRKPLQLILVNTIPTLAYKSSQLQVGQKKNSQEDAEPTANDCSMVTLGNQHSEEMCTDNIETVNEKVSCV
AHR activator – activators of human aryl hydrocarbon receptor. AID 2796. activation, % at 5 µM. AHR-responsive luciferase reporter cells, luminescence. 320,000 compounds, 2.5% hits; in the data active = activation above about 47%;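 note: 0% = vehicle wells and 100% = reference agonist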
GAA850 FXN act – activators of GAA850 frataxin (FXN) promoter; HEK293 lucGAA850 FXN promoter luciferase reporter, 24 h; percent of 10 µM SAHA response; activation, % at 6 µM; 360,000 compounds, 0.56% hits; AID 540364;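 active = activation above the average of all compounds screened plus 3 SD, cutoff fixed separately per campaign, cut at about 7.5% in these data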;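 note: 0% = DMSO wells and 100% = 10 µM SAHA wells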
GAA30 counter – activates GAA30 frataxin promoter, counter-screen for GAA850 activators | shares compounds with GAA850 FXN act | HEK293 lucGAA30 FXN promoter luciferase, 24 h; DMSO = 0%, 5 µM ipriflavone = 100% | activation, % at 6 µM | 1,900 compounds, 66% hits | AID 588350;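 active = mean activation above the mean of solvent-only control wells plus 3 SD, cut at about 22% in these data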;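 note: counterscreen of GAA850 promoter hits where activity marks nonselective or luminescence artifacts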
FXN GAA850 conf – GAA850 FXN promoter activation confirmation; shares compounds with GAA850 FXN act; HEK293 lucGAA850 FXN promoter luciferase reporter, 24 h; 100% = activation by SAHA; activation, % at 6 µM; 1,900 compounds, 86% hits; AID 588351;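 active = mean activation above a set limit taken from the primary screen, cut at about 8% in these data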;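 note: 0% = DMSO wells and 100% = 10 µM SAHA wells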
* = called active by the depositor; x = not tested or not shown. Compounds with a hit are over-represented: about 4.7% of the library has one in this group of screens.

SMILES	MC4R barr agon	MC4R antag cAMP	HTR2A ag	AHR activator	GAA850 FXN act	GAA30 counter	FXN GAA850 conf
CC(Oc1ccc(Br)cc1)C(=O)Nc1ccc(N2CCOCC2)cc1N1CCOCC1 (stereo not drawn)	2	6	1	2	-2	x	x
N/C(Cc1ccc([N+](=O)[O-])cc1)=N\OC(=O)c1ccccc1F	-1	1	-2	-1	5	x	x
COc1ccccc1N(C(=O)c1snc(C(N)=O)c1N)C(C(=O)NCc1ccccc1)c1ccc(O)cc1 (stereo not drawn)	-2	-5	-2	x	-2	x	x
Cc1ccc(C(=O)c2sc3nc4c(cc3c2N)CCC4)cc1	1	-2	2	30	8.4*	100*	41*
COc1ccc(C(=O)/C=C/Nc2cccc(C)n2)cc1OC	-3	2	4	-3	11*	117*	46*
COc1ccc(Cn2nnnc2C(c2cc3cc(C)cc(C)c3[nH]c2=O)N2CCOCC2)cc1 (stereo not drawn)	-2	-4	4	1	8.1*	11	7
CC1(Cc2ccc(Cl)cc2)C(=O)Nc2ccc(S(=O)(=O)NC3CCCCC3)cc21 (stereo not drawn)	1	16	2	x	8.3*	-11	1
O=C(CCS(=O)(=O)c1ccccc1)Nc1nc(-c2cccs2)cs1	2	-2	-6	15	8.8*	-9	9.8*
Oc1ccc(Nc2ncnc3c2oc2ccccc23)cc1	-2	-1	-4	3	12*	143*	40*
O=C(Nc1ccc(N2CCCCC2)cc1)c1ccc([N+](=O)[O-])o1	-1	-7	-9	11	13*	114*	67*
COc1cc(OC)nc(Nc2nc(C(N)COCc3ccccc3)cs2)n1 (stereo not drawn)	1	-3	-2	x	7.6*	23*	14*
CCCCc1ccc(-c2ccc(Br)cc2)nc1	4	-6	0	-8	8.4*	107*	34*
CCOc1ccc(CCNC(=O)c2[nH]c(C)c(C(C)=O)c2C)cc1OCC	-2	7	0	19	0	x	x
COc1ccc2nc(N3CCN(C(=O)C4COc5ccccc5O4)CC3)sc2c1 (stereo not drawn)	-2	1	0	4	9.0*	104*	32*
COC(=O)[C@@]12C[C@@H](CC(=O)N3CCSCC3)C(=O)N(CCc3ccc(OC)c(OC)c3)C1=CCC(C)(C)C2	x	x	5	x	x	x	x
O=C(NCCCN1CCOCC1)c1cc(-c2cccs2)on1	-1	-1	1	19	20*	113*	80*
CN(C)C(/C=C/Nc1ccc(F)cc1)=C(C#N)C#N	0	11	-2	45	3	x	x
C=C1CCN([C@@H](CC(C)C)C(=O)Nc2ccc(OC)cc2)S(=O)(=O)c2ccccc21	0	6	-1	6	14*	22*	11*
CCCCOCCCNC(=O)C[C@@H]1C[C@@]2(C(=O)OC)CCCCC=C2N(Cc2cccc3ccccc23)C1=O	x	x	-6	x	x	x	x
CCOC(=O)c1nc(S(C)(=O)=O)ncc1Cl	3	16	-2	-1	41*	63*	73*
Cc1cc(C)cc(NC(=O)c2sc3nc(C)cc(C)c3c2N)c1	1	-4	5	-11	6	x	x
COc1ccc(Cl)cc1NC(=O)C/C(C)=N/NC(=O)c1ccccc1Cl	0	10	8	14	0	x	x
CC(C)[C@H](NC(=O)[C@@H]1Cc2c([nH]c3ccccc23)C2c3ccccc3C(=O)N21)C(=O)N1CCC[C@H]1C(=O)O (stereo partly drawn)	1	22	3	x	-2	x	x
CCOC(=O)C1CCN(S(=O)(=O)c2cccc(-c3csc(C)n3)c2)CC1	1	-3	7	-4	8.4*	6	3
CCC(C)(C)NC(=O)C(NS(=O)(=O)c1cccs1)c1ccccc1 (stereo not drawn)	0	1	0	0	10*	15	10*
SMILES	MC4R barr agon	MC4R antag cAMP	HTR2A ag	AHR activator	GAA850 FXN act	GAA30 counter	FXN GAA850 conf
O=C(CSC1=NCCN1)Nc1cccc([N+](=O)[O-])c1	-3	-2	-5	3	9.5*	43*	22*
CC1(c2nnnn2Cc2ccccc2)CCC(=O)N1c1ccc(N2CCOCC2)cc1 (stereo not drawn)	x	x	-2	x	x	x	x
CC1([N+](=O)[O-])COC(c2cccc3ccccc23)OC1 (stereo not drawn)	-1	8	-2	x	2	x	x
COc1ccc(C(=O)NC(C)c2ccc(-n3ccnc3)cc2)cc1S(=O)(=O)N1CCOCC1 (stereo not drawn)	1	1	1	x	2	x	x
Cc1ccc(-c2nc(NCc3cccnc3)c3ccccc3n2)cc1	1	-3	-2	22	7.7*	30*	13*
COc1ccc(N2CCN(c3ccc4nnc(CCC(=O)Nc5ccc(C)cc5)n4n3)CC2)cc1	0	2	12	3	0	x	x
Cc1ccc(NC(=O)C2(C)CCN2Cc2ccccc2OC(F)F)cc1 (stereo not drawn)	3	10	-3	x	-2	x	x
COC(=O)[C@]12CCCCC=C1N(Cc1ccc(Cl)cc1Cl)C(=O)[C@H](CC(=O)N1CCSCC1)C2	x	x	-3	x	x	x	x
N#CCCN1CCN(C(=S)c2ccc(-c3ccc(Cl)c(Cl)c3)o2)CC1	-3	-7	-3	15	8.7*	72*	30*
C/C(=N\NC(=O)COc1ccccc1)c1cccs1	1	4	-4	8	6	x	x
O=C1CC(c2ccccc2)CC(=O)N1c1ccc(C(F)(F)F)cc1	0	6	-1	0	0	x	x
C(=N\Nc1ncnc2nc[nH]c12)/c1cccs1	-1	-9	1	17	12*	88*	43*
C=CCn1c(N)c(C(=O)NCCC2=CCCCC2)sc1=S	4	3	-1	2	7.6*	92*	35*
Cc1nn(-c2ccccc2)c(Cl)c1/C=N/NC(=O)c1ccnn1C	-3	4	-2	5	7.7*	116*	42*
Nc1nc(Nc2ccccc2)sc1C(=O)c1ccccc1	-1	6	-7	8	22*	102*	107*
COc1cc2c(c(Br)c1N)-c1cc(Br)c(N)cc1C2=O	6	-7	-5	x	11*	91*	46*
COC(=O)[C@]1(C)N[C@H](CN(C)C(=O)Nc2ccc(C)cc2)[C@@H]2C(=O)N(Cc3ccccc3)C(=O)[C@@H]21	-3	14	-1	-2	12*	25*	7
